# Measured values published in ChEMBL document CHEMBL2346510, “Synthesis and antifungal evaluation of 7-arylamino-5,8-dioxo-5,8-dihydroisoquinoline-4-carboxylates” (2013).
# Tests used:
# Type in all cases: functional
# Candida tropicalis = assay: Antifungal activity against Candida tropicalis Berkout KCCM 50662 after 1 day by two fold broth dilution method; settings: Berkout KCCM 50662, 24 h
# Procedure, shortened: (§1)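 Yeasts were tested by twofold broth dilution in modified Sabouraud dextrose broth with about 1 × 10⁵ cells/mL inoculum. Final compound concentrations ran from […]. Incubation was at 37 °C with the MIC read after 1 day. Fluconazole and 5-fluorocytosine were the standard comparators.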
# Cryptococcus neoformans = assay: Antifungal activity against Cryptococcus neoformans KCCM 50564 after 1 day by two fold broth dilution method; settings: KCCM 50564, 24 h; procedure, shortened: as §1
# Aspergillus niger = assay: Antifungal activity against Aspergillus niger KCTC 1231 after 2 days by two fold broth dilution method; settings: KCTC 1231, 48 h
# Procedure, shortened: (§2)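 Twofold broth dilution in modified Sabouraud dextrose broth, inoculum about 1 × 10⁵ cells/mL. Compounds were tested at final concentrations of […]. Plates were incubated at 37 °C and the MIC was read after 2 days. Fluconazole and 5-fluorocytosine served as reference agents.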
# Candida albicans = assay: Antifungal activity against Candida albicans Berkout KCCM 50235 after 1 day by two fold broth dilution method; settings: Berkout KCCM 50235, 24 h; procedure, shortened: as §1
# Pichia kudriavzevii = assay: Antifungal activity against Candida krusei Berkout KCCM 11655 after 1 day by two fold broth dilution method; settings: Berkout KCCM 11655, 24 h; procedure, shortened: as §1
# Aspergillus flavus = assay: Antifungal activity against Aspergillus flavus KCCM 11899 after 2 days by two fold broth dilution method; settings: KCCM 11899, 48 h; procedure, shortened: as §2
structure (smiles),measurement,setting,value
COC(=O)c1c(C)nc(C)c2c1C(=O)C=CC2=O,MIC,Candida tropicalis,12.5 µg/mL
same,MIC,Cryptococcus neoformans,50 µg/mL
same,MIC,Aspergillus niger,> 100 µg/mL
same,MIC,Candida albicans,25 µg/mL
same,MIC,Pichia kudriavzevii,50 µg/mL
same,MIC,Aspergillus flavus,50 µg/mL
CC(=O)c1cc(O)ccc1O,MIC,Candida tropicalis,50 µg/mL
same,MIC,Cryptococcus neoformans,50 µg/mL
same,MIC,Aspergillus niger,> 100 µg/mL
same,MIC,Candida albicans,50 µg/mL
same,MIC,Pichia kudriavzevii,100 µg/mL
same,MIC,Aspergillus flavus,100 µg/mL
COC(=O)c1c(C)nc(C)c2c1C(=O)C=C(Sc1ccc(C)c(C)c1)C2=O,MIC,Candida tropicalis,12.5 µg/mL
same,MIC,Cryptococcus neoformans,6.3 µg/mL
same,MIC,Aspergillus niger,6.3 µg/mL
same,MIC,Candida albicans,25 µg/mL
same,MIC,Pichia kudriavzevii,12.5 µg/mL
same,MIC,Aspergillus flavus,6.3 µg/mL
COC(=O)c1c(C)nc(C)c2c1C(=O)C=C(Sc1ccc(O)cc1)C2=O,MIC,Candida tropicalis,25 µg/mL
same,MIC,Cryptococcus neoformans,3.2 µg/mL
same,MIC,Aspergillus niger,6.3 µg/mL
same,MIC,Candida albicans,25 µg/mL
same,MIC,Pichia kudriavzevii,6.3 µg/mL
same,MIC,Aspergillus flavus,6.3 µg/mL
COC(=O)c1c(C)nc(C)c2c1C(=O)C=C(Sc1ccc(C)cc1)C2=O,MIC,Candida tropicalis,6.3 µg/mL
same,MIC,Cryptococcus neoformans,1.6 µg/mL
same,MIC,Aspergillus niger,6.3 µg/mL
same,MIC,Candida albicans,6.3 µg/mL
same,MIC,Pichia kudriavzevii,12.5 µg/mL
same,MIC,Aspergillus flavus,3.2 µg/mL
COC(=O)c1c(C)nc(C)c2c1C(=O)C=C(Nc1ccc(Br)cc1)C2=O,MIC,Candida tropicalis,12.5 µg/mL
same,MIC,Cryptococcus neoformans,12.5 µg/mL
same,MIC,Aspergillus niger,6.3 µg/mL
same,MIC,Candida albicans,12.5 µg/mL
same,MIC,Pichia kudriavzevii,12.5 µg/mL
same,MIC,Aspergillus flavus,12.5 µg/mL
COC(=O)c1c(C)nc(C)c2c1C(=O)C=C(Nc1ccc(I)cc1)C2=O,MIC,Candida tropicalis,12.5 µg/mL
same,MIC,Cryptococcus neoformans,6.3 µg/mL
same,MIC,Aspergillus niger,12.5 µg/mL
same,MIC,Candida albicans,12.5 µg/mL
same,MIC,Pichia kudriavzevii,12.5 µg/mL
same,MIC,Aspergillus flavus,12.5 µg/mL
COC(=O)c1c(C)nc(C)c2c1C(=O)C=C(Nc1ccc(C)cc1)C2=O,MIC,Candida tropicalis,25 µg/mL
same,MIC,Cryptococcus neoformans,12.5 µg/mL
same,MIC,Aspergillus niger,25 µg/mL
same,MIC,Candida albicans,25 µg/mL
same,MIC,Pichia kudriavzevii,25 µg/mL
same,MIC,Aspergillus flavus,25 µg/mL
COC(=O)c1c(C)nc(C)c2c1C(=O)C(Br)=C(Nc1ccc(F)c(F)c1)C2=O,MIC,Candida tropicalis,1.6 µg/mL
same,MIC,Cryptococcus neoformans,12.5 µg/mL
same,MIC,Aspergillus niger,6.3 µg/mL
same,MIC,Candida albicans,6.3 µg/mL
same,MIC,Pichia kudriavzevii,25 µg/mL
same,MIC,Aspergillus flavus,12.5 µg/mL
COC(=O)c1c(C)nc(C)c2c1C(=O)C(Br)=C(Nc1ccc(Br)cc1)C2=O,MIC,Candida tropicalis,1.6 µg/mL
same,MIC,Cryptococcus neoformans,12.5 µg/mL
same,MIC,Aspergillus niger,1.6 µg/mL
same,MIC,Candida albicans,1.6 µg/mL
same,MIC,Pichia kudriavzevii,12.5 µg/mL
same,MIC,Aspergillus flavus,3.2 µg/mL
COC(=O)c1c(C)nc(C)c2c1C(=O)C(Br)=C(Nc1ccc(Cl)cc1)C2=O,MIC,Candida tropicalis,6.3 µg/mL
same,MIC,Cryptococcus neoformans,12.5 µg/mL
same,MIC,Aspergillus niger,12.5 µg/mL
same,MIC,Candida albicans,25 µg/mL
same,MIC,Pichia kudriavzevii,25 µg/mL
same,MIC,Aspergillus flavus,12.5 µg/mL
COC(=O)c1c(C)nc(C)c2c1C(=O)C(Br)=C(Nc1ccc(F)cc1)C2=O,MIC,Candida tropicalis,6.3 µg/mL
same,MIC,Cryptococcus neoformans,6.3 µg/mL
same,MIC,Aspergillus niger,6.3 µg/mL
same,MIC,Candida albicans,6.3 µg/mL
same,MIC,Pichia kudriavzevii,12.5 µg/mL
same,MIC,Aspergillus flavus,12.5 µg/mL
COC(=O)c1c(C)nc(C)c2c1C(=O)C(Br)=C(Nc1ccc(C)cc1)C2=O,MIC,Candida tropicalis,1.6 µg/mL
same,MIC,Cryptococcus neoformans,6.3 µg/mL
same,MIC,Aspergillus niger,6.3 µg/mL
same,MIC,Candida albicans,6.3 µg/mL
same,MIC,Pichia kudriavzevii,6.3 µg/mL
same,MIC,Aspergillus flavus,25 µg/mL
COC(=O)c1c(C)nc(C)c2c1C(=O)C(Br)=C(Nc1ccc(OC)cc1)C2=O,MIC,Candida tropicalis,12.5 µg/mL
same,MIC,Cryptococcus neoformans,1.6 µg/mL
same,MIC,Aspergillus niger,1.6 µg/mL
same,MIC,Candida albicans,0.8 µg/mL
same,MIC,Pichia kudriavzevii,1.6 µg/mL
same,MIC,Aspergillus flavus,12.5 µg/mL
COC(=O)c1c(C)nc(C)c2c1C(=O)C(Cl)=C(Nc1ccc(I)cc1)C2=O,MIC,Candida tropicalis,6.3 µg/mL
same,MIC,Cryptococcus neoformans,3.2 µg/mL
same,MIC,Aspergillus niger,1.6 µg/mL
same,MIC,Candida albicans,6.3 µg/mL
same,MIC,Pichia kudriavzevii,12.5 µg/mL
same,MIC,Aspergillus flavus,25 µg/mL
COC(=O)c1c(C)nc(C)c2c1C(=O)C(Cl)=C(Nc1ccc(F)c(F)c1)C2=O,MIC,Candida tropicalis,25 µg/mL
same,MIC,Cryptococcus neoformans,12.5 µg/mL
same,MIC,Aspergillus niger,1.6 µg/mL
same,MIC,Candida albicans,1.6 µg/mL
same,MIC,Pichia kudriavzevii,6.3 µg/mL
same,MIC,Aspergillus flavus,6.3 µg/mL
COC(=O)c1c(C)nc(C)c2c1C(=O)C(Cl)=C(Nc1ccc(Br)cc1)C2=O,MIC,Candida tropicalis,12.5 µg/mL
same,MIC,Cryptococcus neoformans,3.2 µg/mL
same,MIC,Aspergillus niger,1.6 µg/mL
same,MIC,Candida albicans,1.6 µg/mL
same,MIC,Pichia kudriavzevii,6.3 µg/mL
same,MIC,Aspergillus flavus,6.3 µg/mL
COC(=O)c1c(C)nc(C)c2c1C(=O)C(Cl)=C(Nc1ccc(C#N)cc1)C2=O,MIC,Candida tropicalis,12.5 µg/mL
same,MIC,Cryptococcus neoformans,1.6 µg/mL
same,MIC,Aspergillus niger,6.3 µg/mL
same,MIC,Candida albicans,1.6 µg/mL
same,MIC,Pichia kudriavzevii,12.5 µg/mL
same,MIC,Aspergillus flavus,6.3 µg/mL
COC(=O)c1c(C)nc(C)c2c1C(=O)C(Cl)=C(Nc1ccc(Cl)cc1)C2=O,MIC,Candida tropicalis,6.3 µg/mL
same,MIC,Cryptococcus neoformans,12.5 µg/mL
same,MIC,Aspergillus niger,3.2 µg/mL
same,MIC,Candida albicans,1.6 µg/mL
same,MIC,Pichia kudriavzevii,12.5 µg/mL
same,MIC,Aspergillus flavus,1.6 µg/mL
COC(=O)c1c(C)nc(C)c2c1C(=O)C(Cl)=C(Nc1ccc(OC)cc1)C2=O,MIC,Candida tropicalis,12.5 µg/mL
same,MIC,Cryptococcus neoformans,3.2 µg/mL
same,MIC,Aspergillus niger,3.2 µg/mL
same,MIC,Candida albicans,1.6 µg/mL
same,MIC,Pichia kudriavzevii,12.5 µg/mL
same,MIC,Aspergillus flavus,6.3 µg/mL
COC(=O)c1c(C)nc(C)c2c1C(=O)C(Cl)=C(Nc1ccc(F)cc1)C2=O,MIC,Candida tropicalis,1.6 µg/mL
same,MIC,Cryptococcus neoformans,6.3 µg/mL
same,MIC,Aspergillus niger,1.6 µg/mL
same,MIC,Candida albicans,1.6 µg/mL
same,MIC,Pichia kudriavzevii,6.3 µg/mL
same,MIC,Aspergillus flavus,6.3 µg/mL
COC(=O)c1c(C)nc(C)c2c1C(=O)C(Cl)=C(Nc1ccc(C)cc1)C2=O,MIC,Candida tropicalis,0.8 µg/mL
same,MIC,Cryptococcus neoformans,6.3 µg/mL
same,MIC,Aspergillus niger,1.6 µg/mL
same,MIC,Candida albicans,1.6 µg/mL
same,MIC,Pichia kudriavzevii,3.2 µg/mL
same,MIC,Aspergillus flavus,25 µg/mL
OC(Cn1cncn1)(Cn1cncn1)c1ccc(F)cc1F [FLUCONAZOLE],MIC,Candida tropicalis,6.3 µg/mL
same,MIC,Cryptococcus neoformans,6.3 µg/mL
same,MIC,Aspergillus niger,25 µg/mL
same,MIC,Candida albicans,50 µg/mL
same,MIC,Pichia kudriavzevii,25 µg/mL
same,MIC,Aspergillus flavus,25 µg/mL
Nc1nc(=O)[nH]cc1F [FLUCYTOSINE],MIC,Candida tropicalis,3.2 µg/mL
same,MIC,Cryptococcus neoformans,12.5 µg/mL
same,MIC,Aspergillus niger,6.3 µg/mL
same,MIC,Candida albicans,3.2 µg/mL
same,MIC,Pichia kudriavzevii,6.3 µg/mL
same,MIC,Aspergillus flavus,6.3 µg/mL
